# Only a sample is shown.
# Apaf-1 act: human Apaf-1 activation | O14727 | Apaf-1 apoptosome caspase-3 activation, DEVD-Rh110 fluorescence; stronger effect = lower value | activity change, negative = activation, % at 20 µM | 0.31% of 330,000 active | AID 489031;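 active = activity change at or below -40% at 20 µM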
# Target sequence (O14727 whole entry, looked up): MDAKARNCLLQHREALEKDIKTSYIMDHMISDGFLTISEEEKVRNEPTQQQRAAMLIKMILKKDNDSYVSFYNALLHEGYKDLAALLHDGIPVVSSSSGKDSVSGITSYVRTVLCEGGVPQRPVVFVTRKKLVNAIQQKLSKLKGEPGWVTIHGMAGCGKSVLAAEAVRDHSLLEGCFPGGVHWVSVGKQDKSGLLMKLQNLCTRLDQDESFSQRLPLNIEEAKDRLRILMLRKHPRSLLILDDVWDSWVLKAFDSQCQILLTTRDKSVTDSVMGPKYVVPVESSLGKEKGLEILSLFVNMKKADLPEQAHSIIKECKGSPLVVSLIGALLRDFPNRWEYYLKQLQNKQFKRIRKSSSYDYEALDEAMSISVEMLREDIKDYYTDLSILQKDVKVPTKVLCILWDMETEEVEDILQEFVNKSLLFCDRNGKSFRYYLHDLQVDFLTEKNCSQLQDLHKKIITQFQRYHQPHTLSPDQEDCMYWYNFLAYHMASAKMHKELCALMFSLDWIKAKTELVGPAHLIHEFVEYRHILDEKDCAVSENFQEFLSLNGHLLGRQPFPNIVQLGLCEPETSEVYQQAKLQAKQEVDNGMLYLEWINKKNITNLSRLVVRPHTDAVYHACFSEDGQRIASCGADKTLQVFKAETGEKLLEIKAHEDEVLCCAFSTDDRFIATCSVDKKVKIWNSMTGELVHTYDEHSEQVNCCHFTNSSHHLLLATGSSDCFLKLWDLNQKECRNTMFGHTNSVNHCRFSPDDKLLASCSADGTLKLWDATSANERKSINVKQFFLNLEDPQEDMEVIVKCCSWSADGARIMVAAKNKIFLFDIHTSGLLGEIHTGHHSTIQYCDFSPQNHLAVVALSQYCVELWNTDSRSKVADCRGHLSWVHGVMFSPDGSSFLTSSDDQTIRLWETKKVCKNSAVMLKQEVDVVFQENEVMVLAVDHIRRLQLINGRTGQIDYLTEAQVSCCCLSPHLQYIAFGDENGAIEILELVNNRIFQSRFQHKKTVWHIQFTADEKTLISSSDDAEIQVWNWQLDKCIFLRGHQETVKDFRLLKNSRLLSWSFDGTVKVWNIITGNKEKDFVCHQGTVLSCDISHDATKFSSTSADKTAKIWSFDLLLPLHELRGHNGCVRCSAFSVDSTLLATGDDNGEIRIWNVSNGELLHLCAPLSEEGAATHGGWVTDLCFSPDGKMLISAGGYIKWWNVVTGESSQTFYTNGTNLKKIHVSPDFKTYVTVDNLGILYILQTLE
#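 System: Reconstituted apoptosome of Apaf-1, cytochrome c, caspase-9, procaspase-3 | Reagent: dATP, cytochrome c, and (Z-DEVD)2-Rh110 caspase-3 substrate | Times: 30 min compound preincubation and 50 min reaction, both room temperature | Detection: Caspase-3-released Rh110 fluorescence, 540 nm emission, 480 nm excitation | Measure: Caspase-3 activity via Apaf-1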
# Rh110 act interf: Rh110 signal interference in Apaf-1 activator counter-screen; 980 tested, under 10 active; shares compounds with Apaf-1 act; fluorescence interference (activity change), % at 20 µM, hits read low; Rh110 fluorescence interference, quenched caspase reaction, Ex480/Em540;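 active = mean activity change at or below -40% when tested at 20 µM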
# Apaf-1 act conf2: confirmation of human Apaf-1 activators; shares compounds with Apaf-1 act; reconstituted apoptosome caspase-3 activity, DEVD-Rh110 fluorescence; stronger effect = lower value; activity change, negative = activation, % at 20 µM; 5% of 980 active;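 active = mean activity change at or below -40%, meaning activation of 40% or more, at 20 µM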
# Fluor interf act: Apaf-1 activator counter-screen fluorescence artifact. shares compounds with Apaf-1 act. fluorescence interference counterscreen, Apaf-1 activator assay. EC50, µM. 55 tested, under 10 active. AID 588592; call rule not given here
# * hit, by the source's call.
SMILES,Apaf-1 act,others
C=CCn1c(N)c(C(=O)OC(C)(C)C)c2nc3ccccc3nc21,67.3,
CC(=O)C1=C(c2cccc([N+](=O)[O-])c2)N(C(C)=O)n2c(C)nnc2S1,43.9,
CC(Nc1cccc2ccccc12)C(=O)N/N=C/c1ccccn1 (centres undefined),95.3,
CCC(=O)NC1=C(Cl)C(=O)C(NC(=O)CC)=C(Cl)C1=O,70.7,
CCc1ccc(S(=O)(=O)Nc2cc(SCC(=O)O)c(O)c3ccccc23)cc1,71.3,
COc1ccc(N)cc1-n1c(C)ccc1C,83.7,
CCc1nc(N2CCN(C(C)=O)CC2)c2c3c(sc2n1)CC(C(C)(C)C)CC3 (centres undefined),41.8,
O=C(Nc1ccc(OC(F)F)c(Cl)c1)[C@@H]1CCCN1C(=O)c1cccs1,92.3,
COc1ccc(/C=C/C(=O)NC(=S)Nc2ccc(S(N)(=O)=O)cc2)cc1,-79.8*,Rh110 act interf=-1.7;Apaf-1 act conf2=14.3
CCOc1ccc(-c2nc(CSc3nnc(N)s3)cs2)cc1,-523.1*,Rh110 act interf=5.4;Apaf-1 act conf2=11.3
CCN(C(=O)c1coc(=O)c(Br)c1)c1ccc2c(c1)OCO2,59.3,
CC(C)c1ccc(/C=N/NC(=O)c2ccccc2Cl)cc1,-193.9*,Rh110 act interf=1.2;Apaf-1 act conf2=18.1
CCOC(=O)C1CCN(C2=C(NS(=O)(=O)c3ccc(Br)cc3)C(=O)c3ccccc3C2=O)CC1,68.0,
COc1ccc(-n2nc3ccc(N)cc3n2)cc1Cl,95.4,
O=[N+]([O-])c1ccccc1-c1ccc(C(=S)N2CCCC2)o1,47.3,
CN1CCN(c2ccc(NC(=O)COc3ccccc3)cc2Cl)CC1,49.5,
C[C@@H]1CN([C@H](C)CO)C(=O)Cc2cc(NS(=O)(=O)c3ccc(Cl)cc3)ccc2O[C@H]1CN(C)Cc1ccc(C(F)(F)F)cc1,40.6,
O=C1C=C(Nc2ccccc2C(=O)O)c2ccccc2C1=O,91.4,
Cc1c(C(=O)OCC(=O)Nc2c(C)n(C)n(-c3ccccc3)c2=O)cccc1[N+](=O)[O-],-93.3*,Rh110 act interf=5.2;Apaf-1 act conf2=12.1
COCCNC(=O)c1c(N)n(CCCn2ccnc2)c2nc3ccccc3nc12,93.9,
COC(=O)c1ccc(-c2ccc(C(c3c(C)[nH][nH]c3=O)c3c(C)[nH][nH]c3=O)o2)cc1,44.0,
COc1ccccc1Nc1cc2cc(Br)ccc2c(=O)[nH]1,96.8,
COC(=O)CCC(=O)OC1(C)C(=O)C2=CN(CC3CC3)C(c3ccc(OC)cc3)=CC2=C(Br)C1=O (centres undefined),66.3,
NC(=O)C1CCN(C2=C(NS(=O)(=O)c3ccc(Br)cc3)C(=O)c3ccccc3C2=O)CC1,65.5,
C=C(C)C(=O)Nc1cccc(C2=NOC3(C2)C[C@@H](C(N)=O)N(C(=O)c2ccc(Cl)cc2)C3)c1 (some centres undefined),-204.2*,Rh110 act interf=12.0;Apaf-1 act conf2=-126.6*;Fluor interf act=>100
SMILES,Apaf-1 act,others
Cc1cc2cc(C(c3nnnn3Cc3ccco3)N3CCc4ccccc4C3)c(=O)[nH]c2cc1C (centres undefined),40.9,
CCC(=O)Nc1ccccc1C(=O)N1CCCC1,-43.6*,Rh110 act interf=-8.2;Apaf-1 act conf2=5.2
CCCCCCCCCCOC(=O)Cn1c(COc2cccc(C)c2)[n+](C)c2ccccc21,79.4,
Cc1ccc(NC2=C/C(=N/S(=O)(=O)c3cccs3)c3ccccc3C2=O)cc1,92.4,
COc1cc(Cl)c(NC2=CC(=O)C(=O)c3ccccc32)c(OC)c1,91.9,
Cc1ccc(S(=O)(=O)N2CCC(C(=O)OCC(=O)N(C)CC(=O)Nc3ccc(F)cc3)CC2)cc1C,51.6,
c1cc2c3c(cccc3c1)C(N1CCCCC1)=N2,90.9,
CCC1C(=O)N=C(SCC(=O)Nc2nc3ccccc3s2)NC1=O (centres undefined),69.6,
Nc1c(O)cccc1C(=O)O,53.4,
O=C(/C=C/c1ccc(-c2ccccc2[N+](=O)[O-])o1)c1ccc(Br)cc1,48.8,
O=C(Cc1cc(=O)[nH][nH]1)N/N=C/c1cccc(Cl)c1Cl,47.5,
COC(=O)C1=C(C)NC(C)=C(C(=O)OC(C)C)C1c1cccc2nonc12 (centres undefined),-207.2*,Rh110 act interf=1.0;Apaf-1 act conf2=7.5
CC(=O)N1CCc2cc(Br)cc(S(=O)(=O)NCCCN3CCCC(C)C3)c21 (centres undefined),-40.5*,Rh110 act interf=-5.0;Apaf-1 act conf2=12.5
COc1ccc(S(=O)(=O)Nc2ccc(S(=O)(=O)N3CCOCC3)cc2)cc1,-63.9*,Rh110 act interf=-5.6;Apaf-1 act conf2=8.2
CC(=O)N(C)C1=C(N2CCOCC2)C(=O)c2ccccc2C1=O,64.8,
O=C(Nc1ccccc1C(=O)Nc1cccnc1)c1ccccc1,-165.6*,Rh110 act interf=9.4;Apaf-1 act conf2=13.7
CC(=O)N(/N=C1\Sc2ccccc2C1=O)c1ccc(C)cc1C,43.4,
CCCCCc1cc(=O)oc2c(C(CCN3CCCC(C)C3)c3ccc(N(C)C)cc3)c(OC)cc(OC)c12 (centres undefined),68.0,
COc1ccccc1N1C(=O)N(C(C)=O)C2C1Nc1ccccc1N2C (centres undefined),82.8,
N#C[C@@H]1[C@@H]2C(=O)N(c3ccc4c(c3)OCCO4)C(=O)[C@@H]2C2c3ccccc3C=CN21 (some centres undefined),77.6,
Cc1ccc(SCc2cc(-c3ccc(Cl)cc3)no2)cc1,78.3,
CC(C)[C@H](CN1CCC[C@H]1CN1C(N)=NC[C@@H]1Cc1ccccc1)N1C[C@@H](Cc2ccccc2)N(CCc2ccc(Cl)c(Cl)c2)C1=N,82.3,
N#Cc1c(N(CCO)CCO)nc(N)c2c(N)nc3c(c12)CC(=O)N3CC1CCCO1 (centres undefined),97.6,
CC(C)N(C(=O)[C@H]1C[C@H](CC(=O)NCCC2=CCCCC2)C(=O)N2CCc3c([nH]c4ccc(Cl)cc34)[C@]12C)C(C)C,43.9,
CC(Cn1nnc2ccccc21)C(=O)O (centres undefined),-106.7*,Rh110 act interf=15.1;Apaf-1 act conf2=-13.8
SMILES,Apaf-1 act,others
CCCCCCCCCCCCOC(=O)C[N+](C)(C)C,46.2,
CC(=O)Nc1ccc(S(=O)(=O)NC2=C(N3CCN(C)CC3)C(=O)c3ccccc3C2=O)cc1,60.3,
C=C(C)C(=O)Nc1cccc(C2=NOC3(C2)C[C@@H](C(N)=O)N(C(=O)/C=C/C=C/C)C3)c1 (some centres undefined),-326.2*,Rh110 act interf=-2.5;Apaf-1 act conf2=-129.2*;Fluor interf act=>100
CN1CCN(CCCN2c3ccccc3Sc3ccc(Cl)cc32)CC1,53.9,
CCCC(=O)OC1CC(C)N(C(=O)c2ccccc2)c2ccc(C)cc21 (centres undefined),-66.8*,Rh110 act interf=7.1;Apaf-1 act conf2=16.7
O=[N+]([O-])c1cc(F)c2cccnc2c1O,64.2,
Cc1cc(C)cc(OCC(=O)Nc2ccc(N3CCCC3)cc2)c1,40.7,
CC(C)Oc1ccc(C2NC(=O)c3ccccc3O2)cc1 (centres undefined),-97.8*,Rh110 act interf=1.4;Apaf-1 act conf2=2.5

# Bioassay records as filed in PubChem BioAssay.
